Experimental data from ChEMBL document CHEMBL1156982, “New 3-methylquinoxaline-2-carboxamide 1,4-di-N-oxide derivatives as anti-Mycobacterium tuberculosis agents” (Bioorg Med Chem, 2010).
≈ marks a conversion by molar mass, not a printed value.

Assays:
[1] = system: Mycobacterium tuberculosis; assay: Antituberculosis activity against Mycobacterium tuberculosis H37Rv ATCC 27294 after 4 days by microplate alamar blue assay; type: functional; details: H37Rv ATCC 27294, 96 h
In short: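 M. tuberculosis H37Rv (ATCC 27294) in BACTEC 12B medium, tested by Microplate Alamar Blue Assay across a range of lower concentrations. MIC is the lowest concentration giving a 90% reduction in fluorescence versus controls. Rifampicin was the reference.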

Vero = assay: Cytotoxicity against african green monkey Vero cells after 72 hrs by MTT assay; type: cell-based; details: Chlorocebus sabaeus
In short: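 VERO cells were exposed to compound for 72 h. Viability was read from cellular conversion of MTT to formazan (CellTiter 96 non-radioactive proliferation assay), and the IC50 was determined.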

[2] = Selectivity ratio of IC50 for Vero cells to MIC for Mycobacterium tuberculosis H37Rv ATCC 27294; type: functional
In short: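 SI is the ratio of the IC50 measured in VERO cells (72 h MTT) to the MIC against M. tuberculosis H37Rv (MABA, 90% fluorescence reduction). An SI of 10 or more counts as active at the second screening level.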

[3] = system: Mycobacterium tuberculosis; assay: Antituberculosis activity against Mycobacterium tuberculosis H37Rv ATCC 27294; type: functional

For `Cc1c(C(=O)NCCc2ccccc2)[n+]([O-])c2cc(C(F)(F)F)ccc2[n+]1[O-]`, the MIC [1] was 1.15 mg/L (≈ 2.95 µM), the IC50 (Vero) was > 30 mg/L and the Selectivity ratio [2] was >26.019. The Activity [3] was “>=90%”.

With `COc1ccc(CCNC(=O)c2c(C)[n+]([O-])c3ccccc3[n+]2[O-])cc1` the MIC [1] was 3.46 mg/L (≈ 9.8 µM), the IC50 (Vero) was > 30 mg/L and the Selectivity ratio [2] was >8.6605. The Activity [3] was “>=90%”.

For `COc1ccc(CCNC(=O)c2c(C)[n+]([O-])c3ccc(F)cc3[n+]2[O-])cc1`, the MIC [1] was < 0.195 mg/L, the IC50 (Vero) was > 30 mg/L and the Selectivity ratio [2] was >153.84. The Activity [3] was “>=90%”.

In the case of `COc1ccc(CCNC(=O)c2c(C)[n+]([O-])c3cc(F)c(F)cc3[n+]2[O-])cc1`, the MIC [1] is reported as 2.06 mg/L (≈ 5.29 µM), the IC50 (Vero) is reported as > 30 mg/L and the Selectivity ratio [2] is reported as >14.577. The Activity [3] was “>=90%”.

For `Cc1c(C(=O)NCc2ccccc2)[n+]([O-])c2cc(F)c(F)cc2[n+]1[O-]`, the MIC [1] was 1.73 mg/L (≈ 5 µM), the IC50 (Vero) was 18.4 mg/L (≈ 53.2 µM) and the Selectivity ratio [2] was 10.64. The Activity [3] was “>=90%”.

With `Cc1c(C(=O)NCCc2ccccc2)[n+]([O-])c2cc(Cl)c(Cl)cc2[n+]1[O-]` the MIC [1] was < 0.195 mg/L, the IC50 (Vero) was > 30 mg/L and the Selectivity ratio [2] was >153.84. For the same molecule, the Activity [3] was “>=90%”.

In the case of `Cc1c(C(=O)NCCc2ccccc2)[n+]([O-])c2cc(F)ccc2[n+]1[O-]`, the MIC [1] is reported as 0.504 mg/L (≈ 1.48 µM), the IC50 (Vero) is reported as > 100 mg/L and the Selectivity ratio [2] is reported as >198.41. For the same molecule, the Activity [3] was “>=90%”.

For `COc1ccc2c(c1)[n+]([O-])c(C(=O)NCc1ccccc1)c(C)[n+]2[O-]`, the MIC [1] was 12.3 mg/L (≈ 36.4 µM) and the Activity [3] was “>=90%”.

In the case of `Cc1c(C(=O)NCc2ccccc2)[n+]([O-])c2cc(Cl)ccc2[n+]1[O-]`, the MIC [1] is reported as 0.433 mg/L (≈ 1.26 µM), the IC50 (Vero) is reported as > 100 mg/L and the Selectivity ratio [2] is reported as >230.94. The Activity [3] was “>=90%”.

In the case of `Cc1ccc2c(c1)[n+]([O-])c(C(=O)NCc1ccccc1)c(C)[n+]2[O-]`, the MIC [1] is reported as 4.21 mg/L (≈ 13 µM), the IC50 (Vero) is reported as > 100 mg/L and the Selectivity ratio [2] is reported as >23.77. The Activity [3] was “>=90%”.

In the case of `Cc1c(C(=O)NCCc2ccccc2)[n+]([O-])c2cc(F)c(F)cc2[n+]1[O-]`, the MIC [1] is reported as 0.517 mg/L (≈ 1.44 µM), the IC50 (Vero) is reported as > 30 mg/L and the Selectivity ratio [2] is reported as >58.027. For the same molecule, the Activity [3] was “>=90%”.

For `COc1ccc(CCNC(=O)c2c(C)[n+]([O-])c3ccc(Cl)cc3[n+]2[O-])cc1`, the MIC [1] was < 0.195 mg/L, the IC50 (Vero) was > 30 mg/L and the Selectivity ratio [2] was >153.84. The Activity [3] was “>=90%”.

For `COc1ccc(CCNC(=O)c2c(C)[n+]([O-])c3cc(Cl)c(Cl)cc3[n+]2[O-])cc1`, the MIC [1] was 0.454 mg/L (≈ 1.08 µM), the IC50 (Vero) was > 30 mg/L and the Selectivity ratio [2] was >66.079. The Activity [3] was “>=90%”.

For `Cc1c(C(=O)NCc2ccccc2)[n+]([O-])c2cc(Cl)c(Cl)cc2[n+]1[O-]`, the MIC [1] was < 0.2 mg/L, the IC50 (Vero) was > 100 mg/L and the Selectivity ratio [2] was >500. For the same molecule, the Activity [3] was “>=90%”.

In the case of `COc1ccc(CNC(=O)c2c(C)[n+]([O-])c3ccc(C(F)(F)F)cc3[n+]2[O-])cc1`, the MIC [1] is reported as 0.999 mg/L (≈ 2.45 µM), the IC50 (Vero) is reported as > 30 mg/L and the Selectivity ratio [2] is reported as >30.03. The Activity [3] was “>=90%”.

For `Cc1c(C(=O)NCc2ccccc2)[n+]([O-])c2cc(C(F)(F)F)ccc2[n+]1[O-]`, the MIC [1] was 0.406 mg/L (≈ 1.08 µM), the IC50 (Vero) was > 100 mg/L and the Selectivity ratio [2] was >246.3. The Activity [3] was “>=90%”.

For `COc1ccc(CNC(=O)c2c(C)[n+]([O-])c3ccccc3[n+]2[O-])cc1`, the MIC [1] was 2.85 mg/L (≈ 8.39 µM), the IC50 (Vero) was > 30 mg/L and the Selectivity ratio [2] was >10.537. The Activity [3] was “>=90%”.

For `COc1ccc(CNC(=O)c2c(C)[n+]([O-])c3ccc(C)cc3[n+]2[O-])cc1`, the MIC [1] was 8.9 mg/L (≈ 25.2 µM), the IC50 (Vero) was > 30 mg/L and the Selectivity ratio [2] was >3.3696. The Activity [3] was “>=90%”.

In the case of `Cc1c(C(=O)NCc2ccccc2)[n+]([O-])c2cc(F)ccc2[n+]1[O-]`, the MIC [1] is reported as 1.52 mg/L (≈ 4.65 µM), the IC50 (Vero) is reported as > 100 mg/L and the Selectivity ratio [2] is reported as >65.7. The Activity [3] was “>=90%”.

In the case of `COc1ccc(CNC(=O)c2c(C)[n+]([O-])c3cc(C)c(C)cc3[n+]2[O-])cc1`, the MIC [1] is reported as > 100 mg/L and the Activity [3] is reported as “>=90%”.

For `Cc1c(C(=O)NCCc2ccccc2)[n+]([O-])c2ccccc2[n+]1[O-]`, the MIC [1] was 3.05 mg/L (≈ 9.43 µM), the IC50 (Vero) was > 100 mg/L and the Selectivity ratio [2] was >32.81. The Activity [3] was “>=90%”.

In the case of `Cc1ccc2c(c1)[n+]([O-])c(C(=O)NCCc1ccccc1)c(C)[n+]2[O-]`, the MIC [1] is reported as 8.62 mg/L (≈ 25.6 µM), the IC50 (Vero) is reported as > 100 mg/L and the Selectivity ratio [2] is reported as >11.6. For the same molecule, the Activity [3] was “>=90%”.

With `Cc1cc2c(cc1C)[n+]([O-])c(C(=O)NCCc1ccccc1)c(C)[n+]2[O-]` the MIC [1] was 16.4 mg/L (≈ 46.6 µM) and the Activity [3] was “>=90%”.

For `COc1ccc2c(c1)[n+]([O-])c(C(=O)NCCc1ccccc1)c(C)[n+]2[O-]`, the MIC [1] was 13.7 mg/L (≈ 38.7 µM) and the Activity [3] was “>=90%”.

For `Cc1c(C(=O)NCCc2ccccc2)[n+]([O-])c2cc(Cl)ccc2[n+]1[O-]`, the MIC [1] was < 0.2 mg/L, the IC50 (Vero) was > 100 mg/L and the Selectivity ratio [2] was >500. For the same molecule, the Activity [3] was “>=90%”.

For `COc1ccc(CCNC(=O)c2c(C)[n+]([O-])c3ccc(C(F)(F)F)cc3[n+]2[O-])cc1`, the MIC [1] was 1.43 mg/L (≈ 3.39 µM), the IC50 (Vero) was > 30 mg/L and the Selectivity ratio [2] was >21.023. For the same molecule, the Activity [3] was “>=90%”.

With `COc1ccc(CNC(=O)c2c(C)[n+]([O-])c3ccc(OC)cc3[n+]2[O-])cc1` the MIC [1] was 12 mg/L (≈ 32.5 µM) and the Activity [3] was “>=90%”.

In the case of `COc1ccc(CCNC(=O)c2c(C)[n+]([O-])c3ccc(OC)cc3[n+]2[O-])cc1`, the MIC [1] is reported as 16.9 mg/L (≈ 44 µM) and the Activity [3] is reported as “>=90%”.

With `COc1ccc(CNC(=O)c2c(C)[n+]([O-])c3ccc(Cl)cc3[n+]2[O-])cc1` the Activity [3] was “>=90%”.

For `Cc1c(C(=O)NCc2ccccc2)[n+]([O-])c2ccccc2[n+]1[O-]`, the MIC [1] was 2.61 mg/L (≈ 8.42 µM), the IC50 (Vero) was > 100 mg/L and the Selectivity ratio [2] was >38.372. The Activity [3] was “>=90%”.

With `Cc1cc2c(cc1C)[n+]([O-])c(C(=O)NCc1ccccc1)c(C)[n+]2[O-]` the MIC [1] was > 100 mg/L and the Activity [3] was “>=90%”.

With `COc1ccc(CCNC(=O)c2c(C)[n+]([O-])c3ccc(C)cc3[n+]2[O-])cc1` the MIC [1] was 8.85 mg/L (≈ 24.1 µM), the IC50 (Vero) was > 30 mg/L and the Selectivity ratio [2] was >3.389. For the same molecule, the Activity [3] was “>=90%”.

For `COc1ccc(CCNC(=O)c2c(C)[n+]([O-])c3cc(C)c(C)cc3[n+]2[O-])cc1`, the MIC [1] was > 100 mg/L and the Activity [3] was “>=90%”.

With `COc1ccc(CNC(=O)c2c(C)[n+]([O-])c3cc(Cl)c(Cl)cc3[n+]2[O-])cc1` the Activity [3] was “>=90%”.

In the case of `COc1ccc(CNC(=O)c2c(C)[n+]([O-])c3ccc(F)cc3[n+]2[O-])cc1`, the MIC [1] is reported as 1.51 mg/L (≈ 4.22 µM), the IC50 (Vero) is reported as > 30 mg/L and the Selectivity ratio [2] is reported as >19.893. The Activity [3] was “>=90%”.

With `COc1ccc(CNC(=O)c2c(C)[n+]([O-])c3cc(F)c(F)cc3[n+]2[O-])cc1` the MIC [1] was 0.764 mg/L (≈ 2.04 µM), the IC50 (Vero) was 16.6 mg/L (≈ 44.2 µM) and the Selectivity ratio [2] was 21.734. The Activity [3] was “>=90%”.

In the case of `CO[C@H]1/C=C/O[C@@]2(C)Oc3c(C)c(O)c4c(O)c(c(/C=N/N5CCN(C)CC5)c(O)c4c3C2=O)NC(=O)/C(C)=C\C=C\[C@H](C)[C@H](O)[C@@H](C)[C@@H](O)[C@@H](C)[C@H](OC(C)=O)[C@@H]1C` [RIFAMPIN], the MIC [1] is reported as 0.015 mg/L (≈ 0.0182 µM), the IC50 (Vero) is reported as > 100 mg/L and the Selectivity ratio [2] is reported as >800.
